Laboratory results taken from ChEMBL document CHEMBL1140964, “1,8-Naphthyridines VII. New substituted 5-amino[1,2,4]triazolo[4,3-a][1,8]naphthyridine-6-carboxamides and their isosteric analogues, exhibiting notable anti-inflammatory and/or analgesic activities, but no acute gastrolesivity” (Eur J Med Chem, 2008).

Experiments:
Mus musculus [1] = assay: Antinociceptive activity in Swiss mouse assessed as inhibition of acetic acid-induced writhing response at 100 mg/kg, po dose administered 1 hr before acetic acid challenge measured for 30 mins; type: functional
Procedure, shortened: (§1)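 Swiss mice (25–35 g, either sex), fasted overnight, received compound orally in 0.5% methylcellulose or vehicle, with 8–10 per group. Testing started at 100 mg/kg with successive twofold dose reductions. Writhes were counted for 30 min after acetic acid injection. Percent inhibition of the writhing response was calculated versus vehicle controls (Student's t-test).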

Mus musculus [2] = assay: Antinociceptive activity in Swiss mouse assessed as inhibition of acetic acid-induced writhing response at 50 mg/kg, po dose administered 1 hr before acetic acid challenge measured for 30 mins; type: functional; procedure, shortened: as §1
Rattus norvegicus [3] = assay: Antiinflammatory activity against carrageenan-induced paw edema in Wistar rat at 100 mg/kg, po dose administered 1 hr before carrageenan challenge assessed after 3 hrs; type: functional
Procedure, shortened: (§2)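 Wistar rats (250–300 g, either sex), fasted overnight, dosed by oral gavage with the compound suspended in 0.5% methylcellulose. Controls received vehicle alone, with 8–10 animals per group. Dosing started at 100 mg/kg and was halved stepwise. Carrageenan (1%, 0.1 mL) was injected subplantar 1 h post-dose. Paw volume was measured by plethysmometer immediately and at 3 h, and % inhibition of swelling was calculated versus controls (Student's t-test).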

Mus musculus [4] = assay: Sedative activity in Swiss mouse assessed as inhibition of spontaneous locomotor activity at 100 mg/kg, po dose measured for every 5 mins during 60 to 90 mins; type: organism-based; set-up: dose 100 mg/kg, route oral
Procedure, shortened: (§3)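 Fasted Swiss mice (25–35 g, either sex) were given compound orally in 0.5% methylcellulose or vehicle. Each mouse was placed alone in a photobeam-type activity cage, with counts recorded every 5 min for 90 min. Pulses from the final 30 min were scored, with testing run 9:00–13:00. Percent inhibition was calculated versus controls (Student's t-test).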

Mus musculus [5] = assay: Antinociceptive activity in Swiss mouse assessed as inhibition of acetic acid-induced writhing response at 25 mg/kg, po dose administered 1 hr before acetic acid challenge measured for 30 mins; type: functional; procedure, shortened: as §1
Mus musculus [6] = assay: Antinociceptive activity in Swiss mouse assessed as inhibition of acetic acid-induced writhing response at 12.5 mg/kg, po dose administered 1 hr before acetic acid challenge measured for 30 mins; type: functional; procedure, shortened: as §1
Mus musculus [7] = assay: Antinociceptive activity in Swiss mouse assessed as inhibition of acetic acid-induced writhing response at 6.25 mg/kg, po dose administered 1 hr before acetic acid challenge measured for 30 mins; type: functional; procedure, shortened: as §1
Mus musculus [8] = assay: Antinociceptive activity in Swiss mouse assessed as inhibition of acetic acid-induced writhing response at 3.12 mg/kg, po dose administered 1 hr before acetic acid challenge measured for 30 mins; type: functional
Rattus norvegicus [9] = assay: Antiinflammatory activity against carrageenan-induced paw edema in Wistar rat at 50 mg/kg, po dose administered 1 hr before carrageenan challenge assessed after 3 hrs; type: functional; procedure, shortened: as §2
Rattus norvegicus [10] = assay: Antiinflammatory activity against carrageenan-induced paw edema in Wistar rat at 25 mg/kg, po dose administered 1 hr before carrageenan challenge assessed after 3 hrs; type: functional; procedure, shortened: as §2
Rattus norvegicus [11] = assay: Antiinflammatory activity against carrageenan-induced paw edema in Wistar rat at 12.5 mg/kg, po dose administered 1 hr before carrageenan challenge assessed after 3 hrs; type: functional; procedure, shortened: as §2
Rattus norvegicus [12] = assay: Antiinflammatory activity against carrageenan-induced paw edema in Wistar rat at 6.25 mg/kg, po dose administered 1 hr before carrageenan challenge assessed after 3 hrs; type: functional; procedure, shortened: as §2
Mus musculus [13] = assay: Sedative activity in Swiss mouse assessed as inhibition on spontaneous locomotor activity at 25 mg/kg, po measured for every 5 mins during 60 to 90 mins; type: functional, organism-based; set-up: dose 25 mg/kg, route oral; procedure, shortened: as §3
Mus musculus [14] = assay: Sedative activity in Swiss mouse assessed as inhibition on spontaneous locomotor activity at 12.5 mg/kg, po dose measured for every 5 mins during 60 to 90 mins; type: ADME, organism-based; set-up: dose 12.5 mg/kg, route oral; procedure, shortened: as §3
Mus musculus [15] = assay: Sedative activity in Swiss mouse assessed as inhibition on spontaneous locomotor activity at 6.25 mg/kg, po measured for every 5 mins during 60 to 90 mins; type: ADME, organism-based; set-up: dose 6.25 mg/kg, route oral; procedure, shortened: as §3
Rattus norvegicus [16] = assay: Antiinflammatory activity against carrageenan-induced paw edema in Wistar rat at 3.12 mg/kg, po dose administered 1 hr before carrageenan challenge assessed after 3 hrs; type: functional

Compound	inhibition in vivo at 100 mg/kg (Mus musculus [1]) [%]	inhibition in vivo at 50 mg/kg (Mus musculus [2]) [%]	inhibition in vivo at 100 mg/kg (Rattus norvegicus [3]) [%]	inhibition at 100 mg/kg (Mus musculus [4]) [%]	inhibition in vivo at 25 mg/kg (Mus musculus [5]) [%]	inhibition in vivo at 50 mg/kg (Rattus norvegicus [9]) [%]	other results
CCCCOc1c(C(=O)N(CC)CC)c2nnc(C(C)C)n2c2ncccc12	40	14	3	76	–	–	–
CCNC(=O)c1c(N2CCN(C)CC2)c2cccnc2n2c(C(C)C)nnc12	79	24	0	80	–	–	–
CCN(CC)C(=O)c1c(NN2CCN(C)CC2)c2cccnc2n2c(C(C)C)nnc12	17	–	0	–	–	–	–
CCN(CC)C(=O)c1c(OC2CCN(C)CC2)c2cccnc2n2c(C(C)C)nnc12	87	35	18	65	–	–	–
CCC(CC)Nc1c(C(=O)N(CC)CC)c2nnc(C(C)C)n2c2ncccc12	91	75	50	97	58	47	inhibition in vivo at 12.5 mg/kg (Mus musculus [6]): 49%; inhibition in vivo at 6.25 mg/kg (Mus musculus [7]): 36%; inhibition in vivo at 3.12 mg/kg (Mus musculus [8]): 18%; inhibition in vivo at 25 mg/kg (Rattus norvegicus [10]): 47%; inhibition in vivo at 12.5 mg/kg (Rattus norvegicus [11]): 45%; inhibition in vivo at 6.25 mg/kg (Rattus norvegicus [12]): 11%; inhibition at 25 mg/kg (Mus musculus [13]): 70%; inhibition at 12.5 mg/kg (Mus musculus [14]): 92%; inhibition at 6.25 mg/kg (Mus musculus [15]): 81%
CCN(CC)C(=O)c1c(N(C)CC)c2cccnc2n2c(C(C)C)nnc12	81	59	71	53	17	67	inhibition in vivo at 25 mg/kg (Rattus norvegicus [10]): 65%; inhibition in vivo at 12.5 mg/kg (Rattus norvegicus [11]): 51%; inhibition in vivo at 6.25 mg/kg (Rattus norvegicus [12]): 42%; inhibition in vivo at 3.12 mg/kg (Rattus norvegicus [16]): 0%
CC(C)CNc1c(C(=O)N2CCCC2)c2nnc(C(C)C)n2c2ncccc12	60	64	0	5	29	–	–
CCN(CC)C(=O)c1c(N2CCN(C)CC2)c2ccccc2n2c(C(C)C)nnc12	100	100	34	54	77	0	inhibition in vivo at 12.5 mg/kg (Mus musculus [6]): 14%; inhibition at 25 mg/kg (Mus musculus [13]): 21%
CCN(CC)C(=O)c1c(N2CCN(C)CC2)c2cccnc2n2cnnc12	14	–	0	–	–	–	–
CCN(CC)C(=O)c1c(OC(C)C)c2cccnc2n2c(C(C)C)nnc12	11	–	24	–	–	0	–
CCN(CC)C(=O)c1c(NCC(C)C)c2ccccc2n2c(C(C)C)nnc12	88	29	0	14	–	–	–
CC(C)c1nnc2c(C(=O)N3CCCC3)c(N3CCN(C)CC3)c3cccnc3n12	100	–	0	–	–	–	–
